HSF1 inhib – HSF1 inhibitors in luciferase reporter cells, primary screen, cell-based, NIH3T3, luminescence; activity change, negative = inhibition, % at 7.5 µM (by protocol); NIH3T3-HGL HSE-luciferase, MG132-induced, luminescence 8 h; active compounds read low; AID 2098, 2009; 300,000 compounds, 0.77% hits;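 active = more than half of replicate wells show activity change below -50%, luminescence cut by over half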;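 note: luciferase reports HSF-1 transcriptional activity via heat shock element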
HCV core dimer – inhibitors of HCV core protein dimerization, primary screen, biochemical, TR-FRET, high-throughput | TR-FRET GST/Flag-core106 dimerization, 1536-well | inhibition, % at 5 µM | 300,000 compounds, 0.33% hits;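 active = inhibition above the mean of all tested compounds plus 3 SD, set per screening campaign, cut at about 45% in these data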
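test system = GST/Flag-tagged HCV core106 proteins | probe or stimulus = Eu donor and XL665 acceptor anti-tag antibodies | times = compound-protein-antibody incubation 4 h at 22.5 °C | signal = TR-FRET, excitation 340 nm, emission 617 and 671 nm | measure = percent inhibition of core106 dimerization signal | controls = wells lacking GST-core106 and wells with excess unlabelled core106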
HCV NS3 hel inh – inhibitors of HCV NS3 helicase, primary screen, biochemical, Cy5 molecular beacon fluorescence; Hepatitis C virus NS3 helicase; NS3 helicase DNA unwinding; 290,000 compounds, 0.56% hits; inhibition, % at 10.9 µM; AID 1800, 2009;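 active = inhibition above the mean of all tested compounds plus 3 SD, set per campaign, cut at about 35% in these data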
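Test system: hepatitis C virus NS3 helicase domain fragment enzyme. Also added: annealed dual-labelled DNA beacon duplex, ATP-started. Timing: 60 min unwinding reaction at 25 °C after ATP addition. Technique: Cy5 fluorescence. Measure: % inhibition of unwinding.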
HSF1 activator – HSF-1 activators, primary screen, NIH3T3-HGL cells, MG132 stress, luminescence, single point; NIH3T3-HGL HSF-1 luciferase reporter, 8 h; 100% = twice DMSO control signal; 300,000 compounds, 1.7% hits; AID 504408, 2011; activation, % at 9 µM;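 active = mean replicate activation of at least 50% with a set share of replicates each reaching 50%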
FID counter – compounds displacing fluorescent DNA intercalator, primary screen, artefact control for HCV NS3 helicase inhibitor project, biochemical, FID fluorescence; inhibition, % at 7.9 µM; DNA fluorescent intercalator displacement; 290,000 compounds, 0.17% hits; in the data active = inhibition above about 37%;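 note: higher means more ethidium bromide displaced from hairpin DNA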
HSP90 refold inh – HSP90 inhibitors, primary screen, cell lysate, luminescence | Heat shock protein HSP 90 (rabbit reticulocyte lysate; luciferase refolding) | Rabbit reticulocyte lysate, luciferase refolding luminescence, 3 h | inhibition, % at 5.6 µM | 290,000 compounds, 0.91% hits;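 active = inhibition above the screen-wide mean plus 3 SD, computed separately per campaign, cut at about 16% in these data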;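 note: inhibitors lower the luminescence because luciferase stays unfolded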
A number is an active result; 0 = inactive; - = no result given. The list is not random: actives were taken first. Their share in the collection is about 3.9%.

SMILES	HSF1 inhib	HCV core dimer	HCV NS3 hel inh	HSF1 activator	FID counter	HSP90 refold inh
COc1ccc(CCN=C(NS(=O)(=O)c2ccccc2)c2ccccc2)cc1OC	0	0	0	59	0	0
COc1ccc(N(CC(=O)Nc2cccc(C)c2)S(=O)(=O)c2c(C)noc2C)cc1	-69	0	0	0	0	0
O=C(OCC(=O)N1CCOCC1)c1ccccc1Cc1ccccc1	0	0	0	74	0	0
COc1cc(/C=N/N2CCOCC2)ccc1OCc1ccc(Cl)cc1	0	0	0	80	0	0
Cc1ccc(S(=O)(=O)N2CCC(C(=O)NNC(=O)c3ccccc3)CC2)cc1	0	0	0	0	0	0
O=C(N/N=C/C(Br)=C/c1ccccc1)c1ccncc1	0	0	0	0	0	0
Cc1c(NC(=O)CSc2nnc3c4ccccc4n(CCc4ccccc4)c3n2)c(=O)n(-c2ccccc2)n1C	0	0	0	88	0	0
CCC(Sc1nc(C)cc(C)n1)C(=O)NC1=NN=C(c2ccc(C)cc2)CS1 (centres undefined)	-74	0	0	0	0	0
O=C(CN(Cc1ccccc1Cl)S(=O)(=O)c1ccc(Cl)cc1)N/N=C/c1ccc(C(=O)O)cc1	-86	-	0	0	0	0
COCCN(C(=O)CC1C(=O)NCCN1CC(c1ccccc1)c1ccccc1)C(C)C (centres undefined)	0	0	0	0	0	0
O=C1c2ccccc2C(=O)N1CCOc1ccccc1	0	0	0	125	0	0
Cc1nnsc1S(=O)c1ccc(Br)cc1 (centres undefined)	0	0	0	0	0	0
CC(=O)c1cnn(-c2c(Cl)cc(Cl)cc2Cl)c1C	-59	0	0	0	0	0
COc1cccc(N(CC(=O)NCCSc2ccc(Cl)cc2)S(C)(=O)=O)c1	0	0	0	0	0	0
O=C(NCCc1c[nH]c2ccccc12)c1ccc(Cl)cc1	0	0	0	58.8	0	0
Cn1c(=O)[nH]c(=O)c2c1nc(N/N=C/c1ccncc1)n2Cc1ccc(Cl)cc1	0	0	0	0	0	0
O=C(NC1CCCCC1)C1CCCN1S(=O)(=O)c1cccc2nsnc12 (centres undefined)	0	0	0	54	0	0
O=C(c1cc(-c2ccccc2Cl)nc2ccccc12)N1CCC1	0	0	-	0	-	-
CCc1c(C)nc2[nH]nc(NC(=O)C(F)(F)F)n2c1=O	0	0	0	0	0	0
COc1ccc(/C=C/C(=O)NCCCc2ccccc2)cc1	0	0	0	62	0	0
CCOC(=O)N1CCN(C(=O)CSc2ccc3nnc(-c4cccnc4)n3n2)CC1	0	0	0	0	0	0
Cc1ccc(S(=O)(=O)c2c(C(=O)c3ccccc3)cnc3cc4c(cc23)OCCO4)cc1	-66	0	0	0	0	0
Cc1ccc(OCC(=O)N/N=C/c2c[nH]c3ccccc23)c([N+](=O)[O-])c1	0	0	0	0	0	0
N#CC1=C(N)NC(SCC(=O)Nc2ccccc2)=C(C#N)C12CCCCC2	0	0	0	71	0	0
CCOC(=O)/C(=C\c1cccc(O)c1)c1nc2sc(C)c(C)c2c(=O)[nH]1	0	0	0	161	0	0
SMILES	HSF1 inhib	HCV core dimer	HCV NS3 hel inh	HSF1 activator	FID counter	HSP90 refold inh
CC(=O)NCc1ccc(S(=O)(=O)NC(C)CCc2ccccc2)cc1 (centres undefined)	0	0	0	0	0	0
Cc1nc([N+](=O)[O-])c(Sc2nc3ccccc3[nH]2)n1Cc1ccccc1	0	0	0	56	0	0
Cc1cc(NC(=O)c2ccc3[nH]c(C)c(C)c3c2)ccn1	0	-	0	0	37	0
CC1=NOC(=O)/C1=C\c1ccc(-c2ccc(Cl)cc2Cl)o1	0	-	37	0	0	0
Cc1ccc(-n2nnnc2SCC(=O)Nc2ccc3c(c2)COC3=O)cc1C	0	49	0	0	0	0
CCN1/C(=C/C=C/c2oc3ccc4ccccc4c3[n+]2CC)Oc2ccc3ccccc3c21	0	0	0	300	0	0
O=C(c1ccco1)N(Cc1ccc(Cl)cc1)Cc1ccco1	0	0	0	0	0	0
CCN(CC)c1nc(=S)nc(NC(C)(C)C)[nH]1	0	0	0	0	0	0
CCCn1c(CN2CCN(C(=O)OCC)CC2)nc2c1c(=O)n(C)c(=O)n2C	0	0	0	0	0	0
Cc1ccc(C2=NN(C(=O)CCl)C(c3cccs3)C2)o1 (centres undefined)	0	0	0	58	0	0
CCc1nnc(NC(=O)c2ccc(S(=O)(=O)NCC(C)C)cc2)s1	0	0	0	0	0	0
CCOC(=O)c1cccc(NC(=O)Nc2ccc(OCC)cc2)c1	0	0	0	0	0	0
c1ccc(CCNc2nc(-c3ccccn3)cs2)cc1	0	0	0	53	0	0
CCS(=O)(=O)c1ncc(Cl)c(C(=O)Nc2ccc(S(=O)(=O)N3CCC(C)CC3)cc2)n1	-85	0	0	0	0	0
CCN(CC)C(=O)Cn1cc(C(=O)C(=O)N(CC)C2CCCCC2)c2ccccc21	0	0	0	0	0	0
O=C(O)CC12CC3CC(C1)CC(n1ncc(N4CCC5(CC4)OCCO5)c(Cl)c1=O)(C3)C2	0	0	0	0	0	0
COc1cccc(C(=O)O/N=C(\N)c2ccc([N+](=O)[O-])cc2)c1	0	0	0	59	0	0
Cc1ccc(NC2=CC(=O)C(=O)c3ccccc32)cc1	0	0	0	80	0	0
O=C(N/N=C/C(Br)=C/c1ccccc1)C(O)c1ccccc1 (centres undefined)	0	0	0	61	0	0
O=C(CC(O)(c1ccccc1)C(F)(F)F)c1cccs1 (centres undefined)	0	0	0	0	0	0
CCn1c2ccccc2c2nnc(SCC(=O)Nc3c(C)n(C)n(-c4ccccc4)c3=O)nc21	0	0	0	0	0	0
Cc1ccc(C)c(NC2=C(Cl)C(=O)OC2OC(=O)c2ccco2)c1 (centres undefined)	0	0	0	0	0	0
CC(=O)c1sc(NC(C)c2ccccc2)nc1C (centres undefined)	0	0	0	0	0	0
COc1ccc(/C(N)=N/OC(=O)CCc2ccccc2)cc1	0	0	0	55	0	0
CCN1CCN(C(CNC(=O)c2ccc3c(c2)OCO3)c2cccnc2)CC1 (centres undefined)	0	0	0	0	0	0
COc1ccccc1OCC(=O)Nc1ccc(S(=O)(=O)N2CCCC2)cc1	-62	0	0	0	0	0

Bioassay records (PubChem)
